The source of these data is ChEMBL document CHEMBL4138275, “Taccalonolide Microtubule Stabilizers Generated Using Semisynthesis Define the Effects of Mono Acyloxy Moieties at C-7 or C-15 and Disubstitutions at C-7 and C-25” (J Nat Prod, 2018).

Broadly, the IC50 is the concentration at which inhibition is half-maximal. A high value points to weaker potency in that assay.

The test system of the assay is HeLa. The assay is described as follows: Antiproliferative activity against human HeLa cells after 48 hrs by sulforhodamine B assay. In kind it is functional, cell-based. The procedure, abridged: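 HeLa cells (STR-validated) grown in BME with 10% FBS and gentamycin, seeded 2500/well, left to adhere overnight, then exposed to compounds for 48 h. Cell density read by sulforhodamine B staining. IC50 is the concentration giving 50% inhibition of cell density versus vehicle, fitted by nonlinear regression. Mean of 3 or 4 experiments, each in triplicate, ±SD.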
Background: In SRB staining, fixed cells bind dye roughly in proportion to their protein.
`CC(=O)O[C@H]1[C@H]2[C@H]([C@@H]3[C@@H](O)[C@@H]4[C@H]([C@H](C)C=C5OC(=O)[C@@](C)(O)[C@@]54C)[C@@]3(C)[C@H]1OC(C)=O)[C@@H](OC(=O)C(C)(C)C)C(=O)[C@H]1C[C@@H]3O[C@@H]3[C@H](OC(C)=O)[C@]21C`: the midpoint of inhibition, the IC50, lay at 10 µM.

`CC(=O)O[C@H]1[C@H]2[C@H]([C@@H]3[C@@H](O)[C@@H]4[C@H]([C@H](C)C=C5OC(=O)[C@@](C)(OC(=O)c6ccc7c(c6)C(=O)c6ccccc6C7=O)[C@@]54C)[C@@]3(C)[C@H]1OC(C)=O)[C@@H](OC(=O)c1ccc3c(c1)C(=O)c1ccccc1C3=O)C(=O)[C@H]1C[C@@H]3O[C@@H]3[C@H](OC(C)=O)[C@]21C` came in with an IC50 greater than 20 µM.

For the compound `CC(=O)O[C@H]1[C@H]2[C@H]([C@@H]3[C@@H](O)[C@@H]4[C@H]([C@H](C)[C@H]5O[C@]56OC(=O)[C@@](C)(O)[C@]46C)[C@@]3(C)[C@H]1OC(C)=O)[C@@H](OC(=O)c1ccc3c(c1)C(=O)c1ccccc1C3=O)C(=O)[C@H]1C[C@@H]3O[C@@H]3[C@H](OC(C)=O)[C@]21C`, 0.022 µM corresponded to half-maximal inhibition (IC50).

`CC(=O)O[C@H]1[C@H]2[C@H]([C@@H]3[C@@H](O)[C@@H]4[C@H]([C@H](C)C=C5OC(=O)[C@@](C)(O)[C@@]54C)[C@@]3(C)[C@H]1OC(C)=O)[C@@H](OC(=O)C(C)C)C(=O)[C@H]1C[C@@H]3O[C@@H]3[C@H](OC(C)=O)[C@]21C` registered an IC50 of 4.7 µM.

On to `CC(=O)O[C@H]1[C@H]2[C@H]([C@@H]3[C@@H](OC(=O)c4ccc5c(c4)C(=O)c4ccccc4C5=O)[C@@H]4[C@H]([C@H](C)[C@H]5O[C@]56OC(=O)[C@@](C)(O)[C@]46C)[C@@]3(C)[C@H]1OC(C)=O)[C@@H](O)C(=O)[C@H]1C[C@@H]3O[C@@H]3[C@H](OC(C)=O)[C@]21C`, for which the IC50 is 0.038 µM.

Turning to `CC(=O)O[C@H]1[C@H]2[C@H]([C@@H]3[C@@H](OC(=O)C4CC4)[C@@H]4[C@H]([C@H](C)C=C5OC(=O)[C@@](C)(O)[C@@]54C)[C@@]3(C)[C@H]1OC(C)=O)[C@@H](O)C(=O)[C@H]1C[C@@H]3O[C@@H]3[C@H](OC(C)=O)[C@]21C`, the IC50 is greater than 20 µM.

Turning to `CC(=O)O[C@H]1[C@H]2[C@H]([C@@H]3[C@@H](OC(=O)C(C)C)[C@@H]4[C@H]([C@H](C)C=C5OC(=O)[C@@](C)(O)[C@@]54C)[C@@]3(C)[C@H]1OC(C)=O)[C@@H](O)C(=O)[C@H]1C[C@@H]3O[C@@H]3[C@H](OC(C)=O)[C@]21C`, the concentration for half-maximal inhibition (IC50) was greater than 20 µM.

`CC(=O)O[C@H]1[C@H]2[C@H]([C@@H]3[C@@H](O)[C@@H]4[C@H]([C@H](C)C=C5OC(=O)[C@@](C)(OC(=O)C6CC6)[C@@]54C)[C@@]3(C)[C@H]1OC(C)=O)[C@@H](OC(=O)C1CC1)C(=O)[C@H]1C[C@@H]3O[C@@H]3[C@H](OC(C)=O)[C@]21C`: the IC50 was greater than 20 µM.

For the compound `CC(=O)O[C@H]1[C@H]2[C@H]([C@@H]3[C@@H](O)[C@@H]4[C@H]([C@H](C)[C@H]5O[C@]56OC(=O)[C@@](C)(OC(=O)c5ccc7c(c5)C(=O)c5ccccc5C7=O)[C@]46C)[C@@]3(C)[C@H]1OC(C)=O)[C@@H](OC(=O)c1ccc3c(c1)C(=O)c1ccccc1C3=O)C(=O)[C@H]1C[C@@H]3O[C@@H]3[C@H](OC(C)=O)[C@]21C`, the half-inhibitory concentration (IC50) was 3 µM.

The compound `CC(=O)O[C@H]1[C@H]2[C@H]([C@@H]3[C@@H](O)[C@@H]4[C@H]([C@H](C)C=C5OC(=O)[C@@](C)(OC(=O)C(C)C)[C@@]54C)[C@@]3(C)[C@H]1OC(C)=O)[C@@H](OC(=O)C(C)C)C(=O)[C@H]1C[C@@H]3O[C@@H]3[C@H](OC(C)=O)[C@]21C` registered an IC50 greater than 20 µM.

Compound `CC(=O)O[C@H]1[C@H]2[C@H]([C@@H]3[C@@H](O)[C@@H]4[C@H]([C@H](C)C=C5OC(=O)[C@@](C)(O)[C@@]54C)[C@@]3(C)[C@H]1OC(C)=O)[C@@H](OC(=O)CC(C)C)C(=O)[C@H]1C[C@@H]3O[C@@H]3[C@H](OC(C)=O)[C@]21C` had an IC50 greater than 20 µM.

`CC(=O)O[C@H]1[C@H]2[C@H]([C@@H]3[C@@H](OC(=O)c4ccc5c(c4)C(=O)c4ccccc4C5=O)[C@@H]4[C@H]([C@H](C)C=C5OC(=O)[C@@](C)(O)[C@@]54C)[C@@]3(C)[C@H]1OC(C)=O)[C@@H](O)C(=O)[C@H]1C[C@@H]3O[C@@H]3[C@H](OC(C)=O)[C@]21C` returned an IC50 of 7.1 µM.

In turn, `CC(=O)O[C@H]1[C@H]2[C@H]([C@@H]3[C@@H](OC(=O)C(C)(C)C)[C@@H]4[C@H]([C@H](C)C=C5OC(=O)[C@@](C)(O)[C@@]54C)[C@@]3(C)[C@H]1OC(C)=O)[C@@H](O)C(=O)[C@H]1C[C@@H]3O[C@@H]3[C@H](OC(C)=O)[C@]21C` displayed an IC50 of 2.4 µM.

The compound `CC(=O)O[C@H]1[C@H]2[C@H]([C@@H]3[C@@H](O)[C@@H]4[C@H]([C@H](C)C=C5OC(=O)[C@@](C)(O)[C@@]54C)[C@@]3(C)[C@H]1OC(C)=O)[C@@H](OC(=O)c1ccc3c(c1)C(=O)c1ccccc1C3=O)C(=O)[C@H]1C[C@@H]3O[C@@H]3[C@H](OC(C)=O)[C@]21C` showed a half-inhibitory concentration (IC50) of 3.4 µM.

`CC(=O)O[C@H]1[C@H]2[C@H]([C@@H]3[C@@H](O)[C@@H]4[C@H]([C@H](C)C=C5OC(=O)[C@@](C)(OC(=O)CC(C)C)[C@@]54C)[C@@]3(C)[C@H]1OC(C)=O)[C@@H](OC(=O)CC(C)C)C(=O)[C@H]1C[C@@H]3O[C@@H]3[C@H](OC(C)=O)[C@]21C` registered an IC50 greater than 20 µM.

`CC(=O)O[C@H]1[C@H]2[C@H]([C@@H]3[C@@H](OC=O)[C@@H]4[C@H]([C@H](C)C=C5OC(=O)[C@@](C)(O)[C@@]54C)[C@@]3(C)[C@H]1OC(C)=O)[C@@H](O)C(=O)[C@H]1C[C@@H]3O[C@@H]3[C@H](OC(C)=O)[C@]21C` showed an IC50 greater than 20 µM.

`CC(=O)O[C@H]1[C@H]2[C@H]([C@@H]3[C@@H](OC(=O)CC(C)C)[C@@H]4[C@H]([C@H](C)C=C5OC(=O)[C@@](C)(O)[C@@]54C)[C@@]3(C)[C@H]1OC(C)=O)[C@@H](O)C(=O)[C@H]1C[C@@H]3O[C@@H]3[C@H](OC(C)=O)[C@]21C` had an IC50 of 1.5 µM.

On to `CC(=O)O[C@@H]1[C@H]2[C@H]3[C@H]([C@H](OC(C)=O)[C@H](OC(C)=O)[C@]2(C)[C@@H]2[C@@H]1[C@]1(C)C(=C[C@H]2C)OC(=O)[C@@]1(C)O)[C@]1(C)[C@H](C[C@@H]2O[C@@H]2[C@@H]1OC(C)=O)C(=O)[C@@H]3O` [TACCALONOLIDE A], for which the IC50 turned out to be 5.4 µM.
